A selection: hits, their analogues and other compounds. The true share with any hit is near 2.8%.
Measles CPE – protection of cells from measles virus; Measles virus-infected cells, CPE protection, absorbance; protection (pct of control), % at 4 µM; 140,000 compounds, 1.5% hits; AID 841; in the data active means protection mostly above about 24%, no sharp cut-off; inactive means mostly below about 26%
NPY-Y1 antag – NPY-Y1 (human) receptor antagonism. HEK293-CNG Y1 cells, membrane potential fluorescence; NPY at EC95, then isoproterenol. P25929. inhibition, % at 3.6 µM. 200,000 compounds, 1% hits;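 active means inhibition above the campaign mean inhibition of all tested compounds plus 3 SD, cut at about 20% in these data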;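 further: 0% = DMSO wells given NPY plus isoproterenol and 100% = isoproterenol alone without NPY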
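Assay system: HEK293 Y1/CNG channel cell line; Doses: single compound dose of 3.6 µM, 0.4% DMSO; Timing: dye 3 h, compound 60 min room temperature, stimulation 45 min; Technique: Membrane-potential fluorescent dye readout; Measure: % inhibition of NPY effect.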
NPY-Y2 PAM-ag – potentiators or agonists of human neuropeptide Y receptor Y2. P49146. cells expressing NPY-Y2, potentiator/agonist read-out. activation, % at 3.6 µM. 220,000 compounds, 0.45% hits. AID 1359; in the data active means activation above about 27%;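 further: cells stimulated with NPY near EC25 plus isoproterenol at EC100; 0% = vehicle plus submaximal agonist and 100% = vehicle plus saturating agonist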
NPY1 pot ag – potentiates or activates human NPY-Y1 receptor; P25929; NPY-Y1 expressing cells, potentiator/agonist activation; activation, % at 3.6 µM; 220,000 compounds, 0.37% hits; in the data active means activation above about 33%, passing the limit was not always enough;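 further: cells stimulated with NPY at EC10 then isoproterenol at EC100; 0% = low agonist plus stimulus and 100% = saturating agonist plus stimulus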
NPY Y2 blocker – blocks the human neuropeptide Y Y2 receptor; NPY-Y2 expressing cells, antagonist mode; inhibition, % at 2.7 µM; 140,000 compounds, 0.99% hits; AID 793; in the data active means inhibition above about 17%;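 further: 0% = vehicle with agonist challenge and 100% = reference antagonist with challenge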
MDM2 E3 inh – inhibitors of human Mdm2 E3 ubiquitin ligase. Q00987. cell-based MDM2 ubiquitination luciferase reporter, 2 h; 0 = plate control, 100 = twice control, blank-subtracted. signal enhancement, % at 5 µM. 210,000 compounds, 0.11% hits. AID 1230;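 active means signal enhancement of 30% or more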;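 further: luminescence tracks abundance of the self-degrading MDM2-luciferase fusion protein; higher signal means inhibition of MDM2 E3 ligase activity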
Target sequence (Q00987 whole entry, looked up, the tested form may be a part): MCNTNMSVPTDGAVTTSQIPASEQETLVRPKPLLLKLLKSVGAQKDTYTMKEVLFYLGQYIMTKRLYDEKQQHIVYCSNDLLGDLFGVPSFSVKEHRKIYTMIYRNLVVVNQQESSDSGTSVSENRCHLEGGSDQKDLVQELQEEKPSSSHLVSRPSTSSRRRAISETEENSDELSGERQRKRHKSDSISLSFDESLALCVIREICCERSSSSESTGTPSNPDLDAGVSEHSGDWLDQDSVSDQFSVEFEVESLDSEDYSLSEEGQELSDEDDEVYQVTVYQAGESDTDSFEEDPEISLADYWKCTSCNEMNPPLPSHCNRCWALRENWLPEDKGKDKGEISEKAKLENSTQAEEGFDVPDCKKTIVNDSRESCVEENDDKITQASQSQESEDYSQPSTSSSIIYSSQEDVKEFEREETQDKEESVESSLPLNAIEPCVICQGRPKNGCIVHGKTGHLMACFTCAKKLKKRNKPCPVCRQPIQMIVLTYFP
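Material: stable MDM2–luciferase fusion reporter cells / Quantity: 2000 cells/well / Dosing: single 5 µM compound dose, 0.2% final DMSO / Buffer or medium: DMEM / Schedule: 4 h cell settling then 2 h compound exposure, 37 °C / Detection: luminescence with SteadyLite reagent, 15 min at room temperature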
The depositor's hits bear a star; / = no result shown.

SMILES | Measles CPE | NPY-Y1 antag | NPY-Y2 PAM-ag | NPY1 pot ag | NPY Y2 blocker | MDM2 E3 inh
Cc1nc(-c2ccccc2)sc1C(N)=O | 8.8 | 5.1 | -10.2 | -16.8 | 0.9 | -12.0
O=C(COC(=O)c1ccc(NS(=O)(=O)c2cccs2)cc1O)NCc1ccccc1 | / | 0.6 | -8.7 | 3.1 | / | -2.6
C(=N\Nc1nc2ccccc2[nH]1)/c1c[nH]c2ccccc12 | 11.4 | -6.1 | 34.2* | 43.6* | -0.3 | 0.3
CC(C)(C)c1ccc(N2C(=O)CSC2c2cccnc2)cc1 (stereo unspecified) | / | / | 9.7 | 9.5 | / | -15.8
COc1ccc(S(=O)(=O)N2CCC(n3cnc4cc(C(F)(F)F)ccc43)CC2)cc1 | 4.9 | -5.2 | 3.1 | 18.3 | 0.2 | 0.3
c1ccc(-c2nc(-n3nc4ccccc4n3)nc3ccccc23)cc1 | 38.7 | -2.0 | -29.5 | -18.1 | 26.5* | 2.5
COc1ccc(Cn2c(-c3ccc(Br)cc3)c[n+]3ccccc23)cc1 | 6.3 | 4.5 | -3.4 | -16.5 | 7.5 | -6.2
Cc1cccc(NS(=O)(=O)c2ccc(NC(=O)CN(c3cc([N+](=O)[O-])ccc3C)S(C)(=O)=O)cc2)c1 | 28.6 | -12.6 | 42.0* | 50.5* | -5.4 | -93.4
O=S(CC1CC1(Cl)Cl)CC1CC1(Cl)Cl (stereo unspecified) | 14.9 | 0.0 | -5.1 | -40.7 | 3.0 | -23.3
Cc1oc2cc(O)ccc2c(=O)c1Oc1ccccc1 | 5.7 | -0.5 | -10.8 | -13.6 | 4.1 | -20.5
COc1cccc(CNC(=O)Nc2cccs2)c1 | 44.4* | -7.6 | 9.0 | -4.8 | 1.5 | -15.9
CN1CCN(c2ncnc3c2[nH]c2ccc(F)cc23)CC1 | 50.4* | -4.9 | 8.6 | 17.7 | 1.3 | 1.5
c1ccc2c(-n3cccn3)cccc2c1 | 38.8* | 1.1 | -0.6 | -23.4 | 0.8 | -11.4
COc1cccc2c1C(=O)C=C(C)C2=O | 8.4 | 4.8 | 34.5* | 51.5* | -0.2 | -7.9
Cc1ccc2nc(SCC(=O)Nc3nnc(SCC(N)=O)s3)[nH]c2c1 | 4.7 | 5.7 | -2.7 | 3.6 | 7.0 | -13.1
Cc1ccc(OCc2nc(-c3ccc(Cl)cc3)n[nH]2)cc1 | 33.5* | 4.8 | -9.9 | 3.3 | 5.0 | -11.2
CCC(=O)N1CCc2cc(S(=O)(=O)N(CC)c3cccc(C)c3)ccc21 | 4.5 | 2.3 | -5.6 | 12.6 | 4.5 | -4.1
Nc1cc(Cl)ccc1N1CCCCCC1 | / | 5.5 | -3.9 | 9.1 | / | -1.9
COc1c2c(nc3ccccc13)OC(C(C)(O)COC(C)=O)C2 (stereo unspecified) | 32.3* | -5.4 | 8.4 | -1.7 | 1.7 | -7.5
Cc1ccccc1Nc1nc(N)c2ccccc2n1 | / | 3.1 | 11.9 | -8.3 | / | -37.3
Cn1c(=O)[nH]c(=O)c2c1nc(CN1CCN(Cc3ccccc3)CC1)n2CC(N)=O | -0.1 | 9.3 | 6.2 | -12.2 | 4.8 | -17.3
CCCNc1ncnc2c1cnn2-c1ccc(OC)cc1 | 8.9 | -6.7 | 4.1 | -4.4 | 3.5 | -62.8
CCSc1nc2ccccc2n1C(=O)/C=C/c1ccc(OC)c(OC)c1 | 0.1 | -0.2 | 3.9 | 0.7 | 3.0 | 64.6*
CCc1ccccc1NC(=O)C1c2ccccc2Oc2ccccc21 | 4.2 | -2.8 | 9.2 | -7.3 | 7.3 | -10.2
O=C(CSc1cccc[n+]1[O-])Nc1cc2c(cc1Cl)C(=O)c1ccccc1C2=O | 24.1* | 11.2 | 6.4 | -1.1 | 1.1 | -2.8
SMILES | Measles CPE | NPY-Y1 antag | NPY-Y2 PAM-ag | NPY1 pot ag | NPY Y2 blocker | MDM2 E3 inh
O=C(NC(Cc1c[nH]c2ccccc12)C(=O)Nc1ccc(F)c([N+](=O)[O-])c1)c1cccs1 (stereo unspecified) | 35.5 | -7.4 | 19.0 | 43.9 | -0.9 | -5.7
CCN(CC)C(=S)SC1CCCCN(C(=O)c2ccccc2)C1=O (stereo unspecified) | / | / | -4.7 | -18.3 | / | -2.4
Cc1ccc(C2=NOC(C)(c3nnc(-c4ccc(Cl)cc4)o3)C2)cc1 (stereo unspecified) | / | / | / | / | / | 6.9
CC(=O)N1CN(C2CC(C)(C)NC(C)(C)C2)Cc2c1sc1c2CCCC1 | 17.4 | 0.2 | -5.8 | -22.2 | 3.8 | -0.6
COc1ccc(N2CCN(c3oc(COc4ccc(Cl)cc4)nc3C#N)CC2)cc1 | 8.1 | 48.7* | -8.0 | -39.8 | 24.0* | -3.0
Cc1cc(C(=O)CSc2n[nH]c(N)n2)c(C)n1-c1ccccc1 | 26.1* | 1.7 | -9.9 | 7.5 | -0.9 | /
Cc1cc(C(=O)Cn2nnc3ccccc3c2=O)c(C)n1-c1ccccc1F | 96.6* | 2.7 | 3.8 | -1.1 | 0.8 | -27.8
Cc1ccc(NC(=O)C2C(C(=O)O)C3C=CC2C32CC2)cc1 (stereo unspecified) | 12.7 | -6.3 | 13.6 | -10.6 | 4.6 | -9.6
O=C(C1CCN(Cc2ccc(F)cc2)CC1)N(CCO)Cc1ccccc1 | 3.6 | 3.1 | 2.9 | -15.5 | 3.1 | -14.8
CNC(=O)c1oc(-c2ccccc2)nc1C | / | 6.2 | -1.3 | 5.1 | / | 0.4
O=C(NC1CCCC1)C(c1cccs1)N(CC1CCCO1)C(=O)Cc1cccs1 (stereo unspecified) | 8.7 | 26.4* | -14.0 | -14.5 | 18.0* | -1.9
CC(C)Sc1nnc(CNC(=O)C23CC4CC(CC(C4)C2)C3)n1C1CCCCC1 | 3.2 | 1.5 | -6.8 | -2.2 | 0.5 | -10.0
COc1ccc(Cn2c(SCc3ccc(C)cc3)nc3cc(OC)c(OC)cc3c2=N)cc1Cl | -0.2 | 34.3* | -3.4 | -15.5 | 24.5* | -19.2
O=C(CSCc1ccc(F)cc1)N1CCN(c2ccccc2)CC1 | 79.5* | -3.8 | 0.0 | -2.6 | 0.7 | -18.8
O=C(CN1CCCCC1)Nc1ccccc1 | 30.3* | -1.8 | -23.4 | -3.0 | -0.2 | 0.2
[O-][N+]1=C(c2cccs2)CN(O)C1 | 34.3* | -4.3 | 5.2 | 12.6 | 0.5 | -10.4
Cc1ccc([N+](=O)[O-])c(OCCN2CCCCCC2)c1 | 34.8 | 6.7 | 9.9 | -3.0 | 2.7 | -4.1
COCCNC(=O)c1ccccc1NC(=O)c1ccccc1SC | / | 4.8 | 5.0 | -1.2 | / | -6.9
O=C(Nc1ccccc1N1CCN(c2ccc(F)cc2)CC1)c1ccccc1 | 3.9 | 49.0* | -7.3 | -6.4 | 29.2* | -16.7
O=C(c1ccccc1)c1ccc(OCCCCN2CCCCC2)cc1 | 5.2 | 10.5 | -8.5 | -32.6 | 2.4 | -4.3
O=c1cc(O)c2c(=O)n(-c3ccccc3)c3c(c2o1)CCCCCC3 | 35.8* | -5.7 | 9.3 | 5.7 | 3.3 | -2.2
O=C(Nc1ccc(Cl)c(Cl)c1)Nc1nnc(CC2=CCCCC2)s1 | 0.8 | 4.2 | 3.0 | 12.4 | -0.9 | -16.4
O=S(=O)(N/N=C/c1cn(Cc2ccccc2)c2ccccc12)c1ccccc1 | 7.8 | -8.2 | -17.8 | 11.5 | -4.2 | 9.1
CC1(C)NC(=O)N(CCCOc2ccc(Br)cc2Cl)C1=O | 56.8* | -2.8 | 1.9 | -2.3 | 2.6 | -12.3
NCc1cccc(-n2cccn2)c1 | 22.5 | -6.3 | 5.8 | -19.7 | 1.4 | -12.2
COc1ccccc1NS(=O)(=O)c1cc([N+](=O)[O-])ccc1N/N=C/c1c[nH]c2ccccc12 | 3.2 | -3.6 | 34.4* | 38.7* | -5.5 | -17.9

From PubChem BioAssay
